Activity calls are given as the source filed them. The calls are words filed in the database; no cut-off is given here.
Tests used:
Type in all cases: functional
[1] = Effect on wound healing activity in diabetic adult human primary keratinocytes assessed as upregulation of MIP1alpha protein levels at 1.96 uM after 24 hrs by bead-based suspension array analysis; conditions: Keratinocyte
[2] = test system: Fibroblast; test: Effect on antioxidant related gene expression in non-diabetic young human primary fibroblasts assessed as NFE2L2 mRNA levels at 1.96 uM after 6 hrs by qPCR analysis
[3] = test system: Fibroblast; test: Effect on pro-inflammatory related gene expression in non-diabetic adult human primary fibroblasts assessed as IL1R1 mRNA levels at 9.81 uM after 6 hrs by qPCR analysis
[4] = Effect on wound healing activity in non-diabetic adult human primary fibroblasts assessed as upregulation of soluble ICAM1 protein levels at 1.96 uM after 24 hrs by bead-based suspension array analysis; conditions: Fibroblast
[5] = test system: Fibroblast; test: Effect on growth factor related gene expression in diabetic adult human primary fibroblasts assessed as VEGFA mRNA levels at 9.81 uM after 6 hrs by qPCR analysis
Outline: (§1)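 Primary human dermal fibroblasts (young or adult nondiabetic, adult diabetic donor) were treated for 6 h against a 0.1% DMSO solvent control. RNA from 320 000 cells per sample was measured by Fluidigm Biomark high-throughput qPCR. Values are fold change relative to solvent control, from four independent experiments, with SD. One-way ANOVA with Bonferroni post-test was applied.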

[6] = Effect on wound healing activity in diabetic adult human primary fibroblasts assessed as upregulation of soluble TNFR1 protein levels at 1.96 uM after 24 hrs by bead-based suspension array analysis; conditions: Fibroblast
[7] = test system: Fibroblast; test: Effect on antiinflammatory related gene expression in non-diabetic young human primary fibroblasts assessed as SOCS3 mRNA levels at 9.81 uM after 6 hrs by qPCR analysis
[8] = test system: Keratinocyte; test: Effect on pro-inflammatory related gene expression in diabetic adult human primary keratinocytes assessed as PTGS2 mRNA levels at 9.81 uM after 6 hrs by qPCR analysis
[9] = test system: Keratinocyte; test: Effect on pro-inflammatory related gene expression in non-diabetic young human primary keratinocytes assessed as TNF mRNA levels at 1.96 uM after 6 hrs by qPCR analysis
[10] = test system: Fibroblast; test: Effect on pro-inflammatory related gene expression in non-diabetic adult human primary fibroblasts assessed as IL6 mRNA levels at 9.81 uM after 6 hrs by qPCR analysis
[11] = test system: Fibroblast; test: Effect on pro-inflammatory related gene expression in non-diabetic adult human primary fibroblasts assessed as IL1R1 mRNA levels at 1.96 uM after 6 hrs by qPCR analysis
[12] = test system: Keratinocyte; test: Effect on transcription factor related gene expression in diabetic adult human primary keratinocytes assessed as JUN mRNA levels at 9.81 uM after 6 hrs by qPCR analysis
[13] = test system: Fibroblast; test: Effect on actin cytoskeleton in human non-diabetic primary fibroblasts assessed as formation of thin elongated cellular body at 10 nM after 2 hrs in presence of p-38 MAPK inhibitor LN 950 by rhodamine phalloidin-staining based fluorescence microscopic analysis
Outline: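 Subconfluent cells on glass coverslips, collagen type I coated for fibroblasts; keratinocytes starved 2 days before stimulation. Exposure 2 h, then rhodamine-phalloidin staining (1:25 in PBS) and fluorescence microscopy. Controls were DMSO as solvent and PDGF (fibroblasts) or CNF1 (keratinocytes). Where used, p38-MAPK inhibitor LN 950 (100 nM) was added 30 min beforehand.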

[14] = Effect on wound healing activity in diabetic adult human primary keratinocytes assessed as upregulation of IL1RA protein levels at 1.96 uM after 24 hrs by bead-based suspension array analysis; conditions: Keratinocyte
[15] = test system: Keratinocyte; test: Effect on cellular connection related gene expression in non-diabetic adult human primary keratinocytes assessed as CLDN4 mRNA levels at 1.96 uM after 6 hrs by qPCR analysis
[16] = test system: Fibroblast; test: Effect on pro-inflammatory related gene expression in non-diabetic young human primary fibroblasts assessed as PTGS2 mRNA levels at 9.81 uM after 6 hrs by qPCR analysis
[17] = test system: Fibroblast; test: Effect on pro-inflammatory related gene expression in diabetic adult human primary fibroblasts assessed as IL1B mRNA levels at 9.81 uM after 6 hrs by qPCR analysis; outline: as §1
[18] = test system: Fibroblast; test: Effect on transcription factor related gene expression in non-diabetic adult human primary fibroblasts assessed as JUN mRNA levels at 1.96 uM after 6 hrs by qPCR analysis
[19] = test system: Keratinocyte; test: Effect on pro-inflammatory related gene expression in non-diabetic adult human primary keratinocytes assessed as IL1B mRNA levels at 9.81 uM after 6 hrs by qPCR analysis
[20] = test system: Fibroblast; test: Effect on antiinflammatory related gene expression in non-diabetic adult human primary fibroblasts assessed as NFKBIA mRNA levels at 9.81 uM after 6 hrs by qPCR analysis
Outline: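 Primary dermal fibroblasts from one nondiabetic young, one nondiabetic adult and one diabetic adult donor; 320 000 cells per sample, 6 h at 1.96 or 9.81 μM. RNA measured on a high-throughput qPCR chip. Fold change versus 0.1% DMSO control, four independent experiments, SD, one-way ANOVA with Bonferroni post-test.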

[21] = test system: Fibroblast; test: Effect on transcription factor related gene expression in non-diabetic young human primary fibroblasts assessed as JUN mRNA levels at 1.96 uM after 6 hrs by qPCR analysis
[22] = test system: Keratinocyte; test: Effect on pro-inflammatory related gene expression in diabetic adult human primary keratinocytes assessed as IL6 mRNA levels at 1.96 uM after 6 hrs by qPCR analysis
[23] = Effect on wound healing activity in diabetic adult human primary fibroblasts assessed as upregulation of MIF protein levels at 1.96 uM after 24 hrs by bead-based suspension array analysis; conditions: Fibroblast
[24] = test system: Keratinocyte; test: Effect on MMP1 mRNA expression levels in non-diabetic young human primary keratinocytes at 1.96 uM after 6 hrs by qPCR analysis
Outline: (§2)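 Primary keratinocytes from nondiabetic young and adult and diabetic adult donors; 400 000 cells per sample, 6 h exposure at 1.96 or 9.81 μM. RNA extracted and read on a high-throughput qPCR chip. Results are fold change versus 0.1% DMSO solvent control from 5−7 independent experiments over two donors per group, SD, one-way ANOVA with Bonferroni post-test.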

[25] = test system: Keratinocyte; test: Effect on pro-inflammatory related gene expression in non-diabetic adult human primary keratinocytes assessed as IL1R1 mRNA levels at 1.96 uM after 6 hrs by qPCR analysis
[26] = test system: Fibroblast; test: Effect on chemokines related gene expression in non-diabetic adult human primary fibroblasts assessed as WDR26 mRNA levels at 9.81 uM after 6 hrs by qPCR analysis
[27] = test system: Keratinocyte; test: Effect on antiinflammatory related gene expression in diabetic adult human primary keratinocytes assessed as NFKBIA mRNA levels at 1.96 uM after 6 hrs by qPCR analysis; outline: as §2
[28] = test system: Keratinocyte; test: Effect on chemokines related gene expression in diabetic adult human primary keratinocytes assessed as IL8 mRNA levels at 9.81 uM after 6 hrs by qPCR analysis
[29] = Effect on wound healing activity in diabetic adult human primary fibroblasts assessed as upregulation of RANTES protein levels at 1.96 uM after 24 hrs by bead-based suspension array analysis; conditions: Fibroblast
[30] = test system: Keratinocyte; test: Effect on pro-inflammatory related gene expression in non-diabetic young human primary keratinocytes assessed as IL1R1 mRNA levels at 1.96 uM after 6 hrs by qPCR analysis

Compound: C=C(C)[C@@H]1CC[C@]2(CO)CC[C@]3(C)[C@H](CC[C@@H]4[C@@]5(C)CC[C@H](O)C(C)(C)[C@@H]5CC[C@]43C)[C@@H]12 [BETULIN]
- Activity [1]: Active
- fold change (FC) [2]: 1.2
- fold change (FC) [3]: 4.9
- Activity [4]: Active
- fold change (FC) [5]: 2
- Activity [6]: Active
- fold change (FC) [7]: 3.2
- fold change (FC) [8]: 2.2
- fold change (FC) [9]: 4.5
- fold change (FC) [10]: 246
- fold change (FC) [11]: 4.8
- fold change (FC) [12]: 1.7
- Activity [13]: Active
- Activity [14]: Active
- fold change (FC) [15]: 1
- fold change (FC) [16]: 14.7
- fold change (FC) [17]: 2.9
- fold change (FC) [18]: 1.9
- fold change (FC) [19]: 0.9
- fold change (FC) [20]: 11
- fold change (FC) [21]: 1
- fold change (FC) [22]: 12.8
- Activity [23]: Active
- fold change (FC) [24]: 1
- fold change (FC) [25]: 0.7
- fold change (FC) [26]: 1.3
- fold change (FC) [27]: 1.2
- fold change (FC) [28]: 56
- Activity [29]: Active
- fold change (FC) [30]: 0.9

From ChEMBL document CHEMBL3853270, “Influence of Birch Bark Triterpenes on Keratinocytes and Fibroblasts from Diabetic and Nondiabetic Donors” (2016)
